This note sets out measurements from PubChem BioAssay.

As usually defined, the viability is a read-out of living cells in per cent, often relative to untreated cells. By inhibition is commonly meant the change of the read-out against control, counted positive when it falls.

The nature of assay [1]: reducers of endogenous Her2 protein level, primary screen, SKBR3 breast tumor cells, AlphaScreen, ATP viability (AID 461;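 active means Her2 level under about 52% in both replicate screens, with viability over 70% of control, limit read from the data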;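 on Her2 level: lower value means less Her2 protein in the cells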;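 on viability: percent of carrier control wells set as 100% viability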). As to conditions: 18-24 h, measured here: SKBR3 viability, ATP luminescence, at 10 µM.
Assay [2] addresses Receptor tyrosine-protein kinase erbB-2 (Homo sapiens) (UniProt P04626). The assay is described as above. As to conditions: 18-24 h, at 10 µM, stronger effect = lower value.
Assay [3] can be described thus: SK-BR-3 cell growth inhibitors, pilot screen, 24 h, human (AID 572;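 active means viability at or below 10% of carrier control in both of two separate runs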;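 further: compound exposure lasted between 18 and 24 h rather than exactly 24 h; 100% = carrier-treated control wells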). Conditions: SK-BR-3 viability, CellTiter-Glo luminescence, at 10 µM, stronger effect = lower value. A general note: ATP-based viability assays read luminescence as a measure of living cells.
Assay [4] in a line: HUVEC growth inhibition – cell-based, human, primary screen (AID 575).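 Further: 100% = median of untreated cell wells with 0.1% DMSO on each plate.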 Conditions: HUVEC proliferation, CellTiter-Glo luminescence, 72 h; at 10 µM; stronger effect = lower value. The method, boiled down: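 System: primary human umbilical vein endothelial cells; Quantity: 1250 endothelial cells in each well; Buffer or medium: supplemented EBM, 2% fetal bovine serum; Doses: one dose, 10 µM final, 0.1% DMSO; Incubation: 72 h compound incubation; Technique: ATP-based CellTiter-Glo luminescent read; Evaluation: percent of median DMSO-control luminescence; Controls: vehicle and MePR control wells.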

Assay [5] is described as follows: growth inhibitors of H69AR lung tumor, primary screen, human, duplicate replicates (AID 580;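 active means viability at or under a set limit in both replicates, limit being median viability minus 3 SD, cut at about 48% in these data, passing the limit was not always enough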;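 further: 100% = mean luminescence of untreated wells and 0% = no signal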). Conditions: H69AR lung tumor cells viability, ATP luminescence, 72 h; at 10 µM; stronger effect = lower value.
A short description of assay [6]: reversal of MRP1-mediated doxorubicin resistance, pilot screen, H69AR cells, doxorubicin co-treatment (AID 601;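 active means viability loss from added drug above about 55%, and viability with drug at most 40%, in both replicates, limit read from the data, passing the limit was not always enough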). Conditions: CellTiter-Glo, 72 h, at 10 µM; for differential viability (reversal): stronger effect = higher value.
A short description of assay [7]: 384-well plate pilot, post-Golgi transport modulator project, inhibition of yeast transport mutant growth (AID 636; in the data active means inhibition above about 31%). Conditions: absorbance 615 nm, about 18 h, stronger effect = higher value.
Assay [8] is described as follows: growth suppression of yeast trafficking mutant, preliminary HTS, modulators of trafficking downstream of Golgi apparatus project, 1536-format plate, OD 615 nm (AID 637; in the data active means inhibition above about 30%). As to conditions: yeast transport mutant growth, absorbance 615 nm, 18 h; stronger effect = higher value.
The mark [9] stands for this setting: H69AR cells + 2 uM doxorubicin, measured here: viability with 2 uM doxorubicin, stronger effect = lower value.
Setting [10] is: H69AR cells, compound alone cytotoxicity.

The structures appear in SMILES notation. Active and inactive are the calls of the source.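 How the source made its calls, unless noted: active means viability at or below 30% in both replicate assays; inconclusive means viability at or below 30% in just one of the two assays; inactive means the rest.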

Receptor tyrosine-protein kinase erbB-2 (Homo sapiens), sequence (P04626 whole entry, looked up): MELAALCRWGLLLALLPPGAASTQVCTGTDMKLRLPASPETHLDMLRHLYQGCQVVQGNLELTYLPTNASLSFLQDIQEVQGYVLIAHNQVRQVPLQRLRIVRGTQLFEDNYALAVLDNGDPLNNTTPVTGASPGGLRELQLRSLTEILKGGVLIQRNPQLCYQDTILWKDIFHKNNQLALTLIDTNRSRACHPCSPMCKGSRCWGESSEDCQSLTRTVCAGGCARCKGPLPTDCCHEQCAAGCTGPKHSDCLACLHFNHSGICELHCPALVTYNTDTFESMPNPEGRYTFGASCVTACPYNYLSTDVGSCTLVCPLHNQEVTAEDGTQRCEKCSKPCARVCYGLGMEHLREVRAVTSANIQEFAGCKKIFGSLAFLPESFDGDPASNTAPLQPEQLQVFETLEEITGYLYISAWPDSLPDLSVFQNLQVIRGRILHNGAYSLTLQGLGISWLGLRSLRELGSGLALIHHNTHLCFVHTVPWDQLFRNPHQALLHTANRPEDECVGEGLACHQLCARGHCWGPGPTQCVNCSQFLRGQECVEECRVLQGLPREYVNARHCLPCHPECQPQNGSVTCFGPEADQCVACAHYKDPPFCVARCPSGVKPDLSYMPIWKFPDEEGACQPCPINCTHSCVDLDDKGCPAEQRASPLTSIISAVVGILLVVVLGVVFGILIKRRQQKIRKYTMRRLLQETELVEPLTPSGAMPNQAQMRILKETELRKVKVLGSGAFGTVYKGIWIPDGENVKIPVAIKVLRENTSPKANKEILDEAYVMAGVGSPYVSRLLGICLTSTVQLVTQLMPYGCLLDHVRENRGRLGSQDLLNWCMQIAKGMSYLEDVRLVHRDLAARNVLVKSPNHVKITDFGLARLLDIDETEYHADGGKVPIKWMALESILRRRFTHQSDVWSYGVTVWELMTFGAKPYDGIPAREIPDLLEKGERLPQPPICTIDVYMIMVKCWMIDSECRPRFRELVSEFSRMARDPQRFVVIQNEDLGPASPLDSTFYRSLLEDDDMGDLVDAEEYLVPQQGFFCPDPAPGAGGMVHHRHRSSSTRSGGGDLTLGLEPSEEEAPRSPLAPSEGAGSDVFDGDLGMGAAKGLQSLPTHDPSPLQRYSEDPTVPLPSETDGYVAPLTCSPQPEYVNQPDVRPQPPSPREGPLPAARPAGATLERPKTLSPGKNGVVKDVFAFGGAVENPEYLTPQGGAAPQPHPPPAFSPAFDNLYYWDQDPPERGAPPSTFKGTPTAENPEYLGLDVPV

Take `COc1cc(SC)ccc1C(=O)Nc1ccon1`: the viability in assay [1] is 98.5%; in assay [3], 98.5% (inactive); in assay [4], 93% (inactive); in assay [5], 101% (inactive); in assay [6] (setting [9]), 94.5%; in assay [6] (setting [10]) it was 101%. The Her2 level in assay [2] was 104% (inactive). For the same compound, the differential viability (reversal) in assay [6] (H69AR cells + 2 uM doxorubicin) was 6.34% (inactive). Also, the results for the inhibition in assay [7] and in assay [8] were 0.27% (inactive) and 18.6% (inactive), respectively.
As to `CCOC(=O)Cn1c(S(=O)(=O)Cc2ccccc2)nc2ccccc21`, the viability in assay [1] is 86%; in assay [3], 86% (inactive); in assay [4], 103% (inactive); in assay [5], 91.5% (inactive); in assay [6] (setting [9]) it was 87.2%; in assay [6] (setting [10]), 91.5%. The Her2 level in assay [2] was 89.5% (inactive). In assay [6] (H69AR cells + 2 uM doxorubicin), the differential viability (reversal) is 4.28% (inactive). For the same compound, the inhibition is -0.13% (inactive) in assay [7] and -3% (inactive) in assay [8].
In the case of `COc1ccc(NC(=O)C(C)NS(=O)(=O)c2ccc(NC(C)=O)cc2)cc1Cl` (stereo not given), the viability in assay [1] is 124%; in assay [3], 124% (inactive); in assay [4] it was 103% (inactive); in assay [5], 95% (inactive); in assay [6] (setting [9]) it was 87.4%; in assay [6] (setting [10]), 95%. The Her2 level in assay [2] was 97% (inactive). Also, in assay [6] (H69AR cells + 2 uM doxorubicin), the differential viability (reversal) is 7.65% (inactive). The inhibition in assay [7] was -6% (inactive); in assay [8] it was -1.75% (inactive).
In the case of `Cc1ccc(C)c(OCC(O)CN2C(C)CCCC2C)c1` (stereo not given), the viability in assay [1] is 70%; in assay [3] it was 70% (inactive); in assay [4] it was 96.2% (inactive); in assay [5] it was 83.8% (inactive); in assay [6] (setting [9]), 83.4%; in assay [6] (setting [10]) it was 83.8%. In addition, the Her2 level in assay [2] is 98% (inactive). Also, the differential viability (reversal) in assay [6] (H69AR cells + 2 uM doxorubicin) was 0.415% (inactive). Further, the inhibition in assay [7] is -0.53% (inactive); in assay [8] it was -0.95% (inactive).
As for `O=C(N1CCCCCC1)N1CCN(C(=O)N2CCOCC2)CC1`, the viability in assay [1] was 105%; in assay [3] it was 105% (inactive); in assay [4], 94.9% (inactive); in assay [5], 98.9% (inactive); in assay [6] (setting [9]), 93.7%; in assay [6] (setting [10]), 98.9%. Besides, in assay [2], the Her2 level was 104% (inactive). The differential viability (reversal) in assay [6] (H69AR cells + 2 uM doxorubicin) was 5.18% (inactive). Besides, the inhibition in assay [7] is 0.92% (inactive); in assay [8] it was -8.55% (inactive).
Regarding `O=C(c1ccco1)N1CCN(S(=O)(=O)c2ccc(C3CCCCC3)cc2)CC1`, the viability in assay [1] is 96%; in assay [3] it was 96% (inactive); in assay [4] it was 99.9% (inactive); in assay [5], 85.6% (inactive); in assay [6] (setting [9]), 85.1%; in assay [6] (setting [10]), 85.6%. The Her2 level in assay [2] was 97.5% (inactive). The differential viability (reversal) in assay [6] (H69AR cells + 2 uM doxorubicin) is 0.505% (inactive). Moreover, the results for the inhibition in assay [7] and in assay [8] were -4.53% (inactive) and 2.42% (inactive), respectively.
Take `O=C(Nc1ccccc1)c1cccc(N2CCCC2=O)c1`: the viability in assay [1] is 93%; in assay [3] it was 93% (inactive); in assay [4], 104% (inactive); in assay [5] it was 103% (inactive); in assay [6] (setting [9]) it was 84.8%; in assay [6] (setting [10]), 103%. Moreover, the Her2 level in assay [2] is 114% (inactive). Besides, the differential viability (reversal) in assay [6] (H69AR cells + 2 uM doxorubicin) was 18.2% (inactive). Also, the inhibition in assay [7] was -1.07% (inactive); in assay [8] it was -9.52% (inactive).
With `COc1ccc(C(=O)c2ccccc2)c(O)c1`, the viability was 86.5% in assay [1]; 86.5% (inactive) in assay [3]; 97.7% (inactive) in assay [4]; 106% (inactive) in assay [5]; 92% in assay [6] (setting [9]); 106% in assay [6] (setting [10]). Further, the Her2 level in assay [2] is 110% (inactive). Further, in assay [6] (H69AR cells + 2 uM doxorubicin), the differential viability (reversal) was 13.6% (inactive). The inhibition in assay [7] is -3.33% (inactive); in assay [8] it was 22.7% (inactive).
For the compound `CCOc1ccc(C(C)=O)cc1COc1ccc(-n2cnnn2)cc1`, the viability in assay [1] was 99%; in assay [3], 99% (inactive); in assay [4], 111% (inactive); in assay [5], 77.2% (inactive); in assay [6] (setting [9]), 79.8%; in assay [6] (setting [10]) it was 77.2%. Besides, in assay [2], the Her2 level is 108% (inactive). For the same compound, the differential viability (reversal) in assay [6] (H69AR cells + 2 uM doxorubicin) was -2.58% (inactive). Also, the values for the inhibition in assay [7] and in assay [8] were -4% (inactive) and -8.52% (inactive), respectively.
Consider `COc1ccc(N2CCN(Cc3nc(-c4ccc(Cl)cc4Cl)no3)CC2)cc1`, for which the viability in assay [1] was 117%; in assay [3], 117% (inactive); in assay [4], 70.5% (inactive); in assay [5], 91.5% (inactive); in assay [6] (setting [9]) it was 82.2%; in assay [6] (setting [10]), 91.5%. For the same compound, the Her2 level in assay [2] is 83.5% (inactive). Also, in assay [6] (H69AR cells + 2 uM doxorubicin), the differential viability (reversal) is 9.36% (inactive). In addition, the inhibition in assay [7] is -4.68% (inactive); in assay [8], -5.57% (inactive).
In the case of `C=CCn1c(=O)[nH]c2cc(C(=O)N3CCN(c4cc(C)ccc4C)CC3)ccc2c1=O`, the viability in assay [1] is 81.5%; in assay [3], 81.5% (inactive); in assay [4], 71.7% (inactive); in assay [5] it was 41.3% (active); in assay [6] (setting [9]), 33.6%; in assay [6] (setting [10]), 41.3%. Also, in assay [2], the Her2 level is 79.5% (inactive). Also, the differential viability (reversal) in assay [6] (H69AR cells + 2 uM doxorubicin) is 7.67% (inactive). Moreover, the figures for the inhibition in assay [7] and in assay [8] were -6.76% (inactive) and -0.83% (inactive), respectively.
For `CC(C)=CC/C=C1\CCC(C(=O)O)C(C(=O)O)C1` (stereo not given), the viability in assay [1] was 114%; in assay [3] it was 114% (inactive); in assay [4], 91.6% (inactive); in assay [5] it was 104% (inactive); in assay [6] (setting [9]) it was 83.2%; in assay [6] (setting [10]) it was 104%. Also, in assay [2], the Her2 level is 104% (inactive). In addition, the differential viability (reversal) in assay [6] (H69AR cells + 2 uM doxorubicin) was 20.5% (inactive). Besides, the figures for the inhibition in assay [7] and in assay [8] were -6.13% (inactive) and -0.48% (inactive), respectively.
For `Cc1cc(C)cc(NC(=O)C2CCCN(c3nccc(C)n3)C2)c1` (stereo not given), the viability in assay [1] is 85%; in assay [3], 85% (inactive); in assay [4], 84% (inactive); in assay [5] it was 104% (inactive); in assay [6] (setting [9]), 91.1%; in assay [6] (setting [10]), 104%. Besides, the Her2 level in assay [2] is 101% (inactive). The differential viability (reversal) in assay [6] (H69AR cells + 2 uM doxorubicin) was 12.9% (inactive). The inhibition in assay [7] is 0.91% (inactive); in assay [8], -5.25% (inactive).
As to `Cc1c(C(=O)OCC(C)(C)CN(C)C)oc2ccccc12`, the viability was 122% in assay [1]; 122% (inactive) in assay [3]; 101% (inactive) in assay [4]; 92.4% (inactive) in assay [5]; 84.3% in assay [6] (setting [9]); 92.4% in assay [6] (setting [10]). The Her2 level in assay [2] was 95% (inactive). For the same compound, the differential viability (reversal) in assay [6] (H69AR cells + 2 uM doxorubicin) is 8.07% (inactive). Also, the inhibition in assay [7] was -6.8% (inactive); in assay [8] it was -4.6% (inactive).
With `COc1ccc(NC(=O)CCCN2C(=O)C3C4C=CC(C4)C3C2=O)c(OC)c1` (stereo not given), the viability in assay [1] is 110%; in assay [3], 110% (inactive); in assay [4], 82% (inactive); in assay [5], 102% (inactive); in assay [6] (setting [9]), 97.1%; in assay [6] (setting [10]) it was 102%. For the same compound, the Her2 level in assay [2] was 94% (inactive). Further, the differential viability (reversal) in assay [6] (H69AR cells + 2 uM doxorubicin) was 5.03% (inactive). Further, the inhibition in assay [7] was -5% (inactive); in assay [8] it was -5.09% (inactive).
For `Cc1cc(NC(c2cccnc2)c2c(C)[nH]c3ccccc23)no1` (stereo not given), the viability is 97% in assay [1]; 97% (inactive) in assay [3]; 85.1% (inactive) in assay [4]; 89% (inactive) in assay [5]; 97% in assay [6] (setting [9]); 89% in assay [6] (setting [10]). The Her2 level in assay [2] was 76% (inactive). In addition, the differential viability (reversal) in assay [6] (H69AR cells + 2 uM doxorubicin) was -8.09% (inactive). The values for the inhibition in assay [7] and in assay [8] were -5.6% (inactive) and 3.61% (inactive), respectively.
